# Candida biofilm = kills Candida albicans biofilms. C. albicans biofilm + clotrimazole, Alamar Blue. inhibition, % at 6 µM. 85,000 tested, 0.14% active. AID 834;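 active = inhibition above 20%; inactive = inhibition below 20%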;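 note: preformed 24 hr biofilms exposed to compound for 48 hr; 0% = biofilm without compound and 100% = blank killed by clotrimazole plus chlorhexidine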
# D1 allo mod = allosterically modulates the human D1 dopamine receptor; B-score at 10 µM; HEK293 D1, CRE-luciferase, dopamine EC30 potentiation; actives deviate in either direction; 58,000 tested, 5.9% active;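 active = luminescence count or its row- and column-corrected plate score outside the 99.7% band of the plate's sample wells, on either side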
# MMP13 inh = inhibitors of human MMP13; P45452; MMP-13 fTHP FRET cleavage, Mca fluorescence; inhibition, % at 4 µM; 65,000 tested, 0.07% active; AID 570;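 active = inhibition above the mean of compound-free control plate wells plus 3 SD, cut at about 14% in these data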;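 note: 0% = DMSO wells and 100% = wells with reference MMP-13 inhibitor after basal subtraction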
# AP ELISA ortho = alternative pathway complement inhibition, orthogonal assay. Human serum alternative complement pathway, LPS-coated ELISA, C3 deposition; tested in compound mixtures. inhibition, % at 5 µM. 62,000 tested, 0.08% active;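 active = inhibition above 30% in each of the two pooled mixtures holding the compound, so the lower value exceeds 30%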;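 note: 0% = serum in Mg-EGTA without compound and 100% = EDTA serum blank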
#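 Medium: diluted human serum in Mg2+-EGTA GVB++. Assay system: human serum complement alternative pathway, C3 deposition onto LPS. Also added: Plate-bound LPS. Technique: Anti-C3 ELISA, OD 450 nm. Measure: percent inhibition. Incubation: 1 h at 37 °C. Dosing: 5 µM each compound, pools of ten, 50 µM per pool.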
# hDAT+cocaine = changed human dopamine transporter uptake under cocaine IC80; 110,000 tested, 1.3% active; B-score at 10 µM; AID 449768; LLC-PK1 hDAT cells, [14C]-dopamine uptake with cocaine IC80; actives deviate in either direction; Q01959;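 active = Z score or B-score, a plate-position-corrected score, falls beyond the plate's 99.7% confidence bounds, in either direction; inactive = both scores lie inside the 99.7% bounds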;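 note: scored against the spread of the other compound wells on the same plate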
# Target sequence (Q01959 whole entry, looked up): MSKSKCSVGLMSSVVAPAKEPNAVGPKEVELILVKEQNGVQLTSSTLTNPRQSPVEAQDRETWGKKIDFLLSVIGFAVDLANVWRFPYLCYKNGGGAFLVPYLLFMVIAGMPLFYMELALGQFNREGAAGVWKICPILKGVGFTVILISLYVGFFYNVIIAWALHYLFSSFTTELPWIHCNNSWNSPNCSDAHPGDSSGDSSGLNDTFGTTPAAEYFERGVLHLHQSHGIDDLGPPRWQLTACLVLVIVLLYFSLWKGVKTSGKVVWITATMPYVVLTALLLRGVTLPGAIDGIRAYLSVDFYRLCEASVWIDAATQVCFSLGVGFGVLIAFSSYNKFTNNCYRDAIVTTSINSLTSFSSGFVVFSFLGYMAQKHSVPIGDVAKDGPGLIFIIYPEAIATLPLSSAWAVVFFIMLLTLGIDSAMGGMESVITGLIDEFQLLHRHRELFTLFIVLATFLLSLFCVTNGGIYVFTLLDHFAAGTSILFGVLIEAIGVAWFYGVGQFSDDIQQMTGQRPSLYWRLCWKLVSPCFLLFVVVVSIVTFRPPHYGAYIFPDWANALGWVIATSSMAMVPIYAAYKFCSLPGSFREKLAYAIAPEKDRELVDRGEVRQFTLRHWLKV
# Numbers without * were called inactive; i = inactive; nt = not tested or not shown. This is one part of a sample in which hits are shown more often than they occur.
SMILES,Candida biofilm,D1 allo mod,MMP13 inh,AP ELISA ortho,hDAT+cocaine
CCc1nnc2n1N=C(c1ccc(-c3cc(Cl)ccc3Cl)o1)CS2,23.6*,-0.195,-3.3,27.6,-0.0741
CCOc1ccc(NC(=O)c2cnsn2)cc1,10.4,-4.92*,1.5,1.3,-0.157
CN(C)c1ccc(NC(=O)CN2CCC(N3CCCCC3)CC2)cc1,nt,nt,nt,nt,-0.425
COc1cc(C(CC(=O)N2CCCC2)c2c(OC)cc(OC)c3c(-c4ccccc4)cc(=O)oc23)cc(OC)c1OC (stereo unspecified),nt,nt,nt,nt,2.72*
CSc1nc(N)nc(SCC(=O)C23CC4CC(CC(C4)C2)C3)c1C#N,nt,nt,-10.6,nt,0.923
CCCCCC(=O)Nc1ccc(N2CCN(CC)CC2)c(Cl)c1,nt,-4.6*,-2.6,-4.2,0.0638
COc1ccccc1C1NC(=O)CS1 (stereo unspecified),12.2,-1.07,1.4,9.8,-0.273
CN(c1ccccc1C(=O)Nc1cccc(Cl)c1Cl)S(C)(=O)=O,5.4,nt,nt,nt,0.386
Cc1ccc(-n2c(=O)[nH]cc(C(=O)Nc3ccc4c(c3)OCCO4)c2=O)cc1,6.1,-5.04*,4.0,-3.6,0.753
COc1ccc(S(=O)(=O)N(CCc2ccccc2)CC(=O)O)cc1C,4.4,nt,nt,nt,0.321
CC(C)(C)c1ccc(-c2noc(CCC(N)=O)n2)cc1,5.8,-3.48*,3.3,-4.4,1.44
COC1=C(N)C(=O)c2nc(-c3nc(C(=O)O)c(C)c(-c4ccc(OC)c(OC)c4O)c3N)ccc2C1=O,nt,nt,nt,nt,-4.15*
CCCCCCCCn1c(N2CCN(c3cccc(Cl)c3)CC2)nc2c1c(=O)[nH]c(=O)n2C,-3.4,nt,nt,nt,1.22
O=C(Cn1nnc2ccccc21)NCc1ccccc1,5.7,-2.08,1.4,9.7,-8.52*
Oc1[nH]c2ccccc2c1C=Nc1ccc2c(c1)OCO2,nt,-4.37*,-0.6,9.6,-0.419
COc1ccc(-c2nnc(-c3cccs3)o2)cc1OC,3.1,4.63,-77.5,-7.7,-0.541
CN1C(=O)/C(=C/c2cn(CC(=O)N3CCCCC3)c3ccccc23)c2ccccc21,-2.5,nt,nt,nt,3.77*
CCNC(=S)Nc1ccc(Oc2ccccc2)cc1,nt,nt,nt,nt,-2.75*
COc1ccc(-c2csc(N3C(=N)SCC3=O)n2)cc1,nt,nt,nt,nt,1.85*
CN(C)c1ccc(Nc2nc(-c3cccnc3)cs2)cc1,7.1,-2.85*,-0.1,15.9,-0.267
Cc1nc(NC(=O)CC(C)C)sc1-c1csc(Nc2ccc(Cl)cc2)n1,nt,nt,nt,nt,0.152
CC(C)C[C@H](NC(=O)c1nc[nH]c1C(=O)NCc1ccccc1)C(=O)OCc1ccccc1,nt,nt,nt,nt,0.642
COC(=O)c1ccccc1Nc1cc(C)nc2nc(C)nn12,9.1,0.42,2.2,16.0,nt
Cc1cc(NC(=O)CSc2c(C)[nH]c3ccccc23)no1,2.4,nt,0.5,8.9,-1.52
Clc1ncnc2scc(-c3ccccc3)c12,nt,nt,nt,nt,-0.172
SMILES,Candida biofilm,D1 allo mod,MMP13 inh,AP ELISA ortho,hDAT+cocaine
Cc1ccc(Nc2nc3ccccc3nc2-n2nc(C)cc2C)cc1,3.4,nt,nt,nt,0.0334
COc1ccc(C(=O)c2c(-c3ccsc3)oc3ccc(-c4ccc(OC)cc4)cc23)cc1,nt,nt,nt,nt,-1.79
CCOc1ccc(OCC)c(N=c2oc3c(C)ncc(CO)c3cc2C(N)=O)c1,5.7,0.103,-0.6,83.6*,nt
O=C(NCc1cccc(Br)c1)C1CC(c2ccccc2[N+](=O)[O-])=NO1 (stereo unspecified),nt,nt,nt,nt,1.73
Cn1c(=O)oc2cc(S(=O)(=O)NCCN3CCCCCC3)ccc21,6.3,nt,4.3,6.8,-0.407
O=C(c1cc2ccccc2oc1=O)N1CCN(c2ncccn2)CC1,0.2,nt,nt,nt,2.88*
CCCC(C)NS(=O)(=O)c1ccc(OC)c(C)c1 (stereo unspecified),-4.6,nt,nt,nt,-0.00751
Cc1cccn2c(=O)c3cc(C#N)c(=NC(=O)c4ccncc4)n(CCCOC(C)C)c3nc12,7.8,-0.154,i,-8.4,2.36*
O=C1CCCC2=C1C(O)(C(F)(F)F)C(=O)N2Cc1ccccc1 (stereo unspecified),nt,-0.171,4.7,27.5,-0.364
C[C@@]12CCC=C[C@H]1[C@H](c1ccc(F)c(/C=C/c3ccccc3)c1)N(Cc1ccccc1)C2=O,nt,nt,nt,nt,0.00932
COc1cccc(C2CC(C(F)(F)F)n3ncc(C(=O)NCC4CCCO4)c3N2)c1 (stereo unspecified),2.2,1.19,-2.6,1.9,0.975

# Screening results as filed in PubChem BioAssay.
